An excerpt weighted towards active compounds, which were near 2.2% of everything screened.
RBBP9 inh = human RBBP9 inhibitors, primary screen, biochemical, fluorescence polarization, FP-Rh probe, HTS. Serine hydrolase RBBP9 (Homo sapiens), O75884. recombinant RBBP9. inhibition, % at 7.94 µM. 0.2% of 220,000 active. AID 1515, 2009;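 active = inhibition above the campaign mean of all tested compounds plus 3 SD, cut at about 14% in these data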
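System: RBBP9 protein / Quantity: 2.5 µM RBBP9 dispensing solution, before mixing / Also added: Serine-hydrolase probe FP-Rh, 375 nM pre-mixing / Dosing: 7.94 µM single dose, 0.794% DMSO / Timing: enzyme-compound preincubation 30 min, then probe labeling 45 min, 25 °C / Signal: FP readout at 525/598 nm / Controls: DMSO-treated enzyme wells and wells lacking RBBP9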
PKD1 inh = inhibitors of human PKD1 kinase, biochemical, fluorescence polarization. inhibition, % (concentration not given with the values). 0.056% of 200,000 active. Serine/threonine-protein kinase D1 (Homo sapiens), Q15139. PKD1 kinase fluorescence polarization assay; in the data active = inhibition above about 50%
DTT redox prof = compounds producing H2O2 with reducing agent – biochemical, NIH compound library profiling, artefact control for MLSCN library redox annotation, primary screen | DTT-dependent redox cycling H2O2, phenol red/HRP absorbance; 100% = 100 µM peroxide control, 0% = buffer | activation, % at 10 µM | 0.03% of 200,000 active | AID 878, 2007;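 active = activation of at least 50% relative to the plate's high and low controls in the primary single-dose screen; inactive = activation below 50%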;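 note: compound incubated with DTT at 0.8 mM final as the reducing agent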
Wee1 stabilizer = Wee1 degradation inhibitors, primary screen, cell-based, HeLa, Wee1K328M-luciferase, luminescence | reporter increase, % at 5 µM | Wee1-like protein kinase (Homo sapiens), P30291 | 1.2% of 220,000 active | HeLa Luc-Wee1K328M stability; 100% = proteasome inhibitor MG132 effect;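 active = activation above the mean of all tested compounds plus 3 SD, set per screening run, cut at about 8.8% in these data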;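 note: cells exposed to compound for 20 h before luminescence read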
p97 ATPase inh = inhibitors of human p97 ATPase, primary screen, biochemical | inhibition, % at 8 µM | AID 1481, 2009 | recombinant p97 ATPase, Kinase-Glo ATP luminescence, 3 h | 0.42% of 220,000 active | Transitional endoplasmic reticulum ATPase (Homo sapiens), P55072; in the data active = inhibition above about 15%
Arbovirus inh = antivirals against arbovirus infection, primary screen, cell-based, full library, 10K replicate subset; arbovirus infection cell-based antiviral screen; 0.37% of 200,000 active; AID 1251, 2008; inhibition, % at 10 µM; in the data active = inhibition above about 30%
RBBP9 inh conf = human RBBP9 inhibitors, retest, confirmation, biochemical, fluorescence polarization, FP-Rh probe, triplicate. shares compounds with RBBP9 inh. recombinant RBBP9. inhibition, % at 7.94 µM. 36% of 410 active. AID 1537, 2009;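 active = inhibition above the hit cutoff derived for the primary screen, cut at about 15% in these data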
Each line names hits and unclear results; the compound was inactive in the other large screens (follow-up assays come after a bar, where shown).

CC(C)(C)NS(=O)(=O)c1ccc(NC(=O)Cc2ccccc2[N+](=O)[O-])cc1	none
CCC(C)[C@H](NC(=O)OC(C)(C)C)C(=O)N/N=C/C1=Cc2ccccc2OC1 (stereo partly specified)	none
Cc1cccc(C(=O)N[C@H](C(=O)Nc2ccc(C)c(S(=O)(=O)N(C)C)c2)C(C)C)c1	none
Cn1cc(CNCCN2CCCCC2=O)c(-c2cccc(Cl)c2)n1	none
Cc1ccc(CNC(=O)CSc2ncccn2)cc1	none
O=C(CCCc1c[nH]c2ccccc12)N1CCN(S(=O)(=O)c2cccs2)CC1	none
O=C(NCc1ccccn1)C1CC(c2ccc(F)cc2)=NO1 (stereo unspecified)	none
CCOC(=O)C1=C(SCC(=O)Nc2ccccc2)NC(=O)C(C#N)C12CCCCC2 (stereo unspecified)	RBBP9 inh 15 | RBBP9 inh conf inactive
NNC(=O)c1ccc(COc2ccc3c(c2)CCC3)cc1	none
COc1ccc(C2=CC(=O)C=CC2=O)cc1	RBBP9 inh 51 (no result: PKD1 inh, DTT redox prof, Arbovirus inh) | RBBP9 inh conf 85
COc1cc(/C=N/Nc2ccc(C(F)(F)F)cn2)cc(OC)c1O	RBBP9 inh 17 | RBBP9 inh conf 15
COc1ccc(C(=O)CCN2CCCCCC2)cc1	none
CC(C)NC(=O)CCS(=O)(=O)c1ccc(Br)s1	RBBP9 inh 18 | RBBP9 inh conf inactive
CCCC(=O)C1=C(N2CCCCC2)CC(C)(C)C(C(=O)OC)C1=O (stereo unspecified)	none
CCC(=O)Oc1ccc2c(C)cc(=O)oc2c1C(=O)CC	RBBP9 inh 18 (no result: PKD1 inh, DTT redox prof, Arbovirus inh) | RBBP9 inh conf inactive
Nc1[nH]n(-c2ccccc2)c(=O)c1N=Nc1ccc2ncsc2c1	RBBP9 inh 19 (no result: PKD1 inh, DTT redox prof, Arbovirus inh) | RBBP9 inh conf 34
CC(=O)C(=Nc1ccccc1Cl)NNc1ccc(Cl)cc1	RBBP9 inh 37 | RBBP9 inh conf inactive
Cc1nc2ccccc2c(=O)n1/N=C/c1c(O)ccc2oc3c(c12)CCCC3	RBBP9 inh 19 | RBBP9 inh conf inactive
O=C(Nc1ccccc1)c1cccc(=O)o1	RBBP9 inh 17 (no result: PKD1 inh, DTT redox prof, Arbovirus inh) | RBBP9 inh conf inactive
CC(=O)c1ccc(OC(=O)C2CC(=O)N(c3cccc(C)c3)C2)cc1 (stereo unspecified)	RBBP9 inh 16 | RBBP9 inh conf inactive
COc1cc(OC)c2cc(C(=O)N/N=C/c3cccc(OC)c3O)[nH]c2c1	RBBP9 inh 16 (no result: PKD1 inh, DTT redox prof, Arbovirus inh) | RBBP9 inh conf 32
O=c1ccc(N=Nc2ccccc2)ccc1O	RBBP9 inh 18 (no result: PKD1 inh, DTT redox prof, Arbovirus inh) | RBBP9 inh conf inactive
COc1ccc(Cl)cc1NC(=O)c1ccccc1C	none
O=C(O)CC1NC(=O)N(C2CCCCC2)C1=O (stereo unspecified)	none
COc1cc2c3c(c1OC)C1(C=CC(=O)C=C1)CC3N(C(C)=O)CC2 (stereo unspecified)	none
Cc1ccccc1-n1sc2cc(F)ccc2c1=O	RBBP9 inh 63 | RBBP9 inh conf 72
O=C(O)/C=C/C(=O)NC1CCC(CC2CCC(NC(=O)/C=C/C(=O)O)CC2)CC1 (stereo unspecified)	RBBP9 inh 21 | RBBP9 inh conf inactive
Cc1cccc(N2CCN(C(=O)c3cc(S(=O)(=O)N(C)C)ccc3N3CCCC3)CC2)c1C	RBBP9 inh 15 | RBBP9 inh conf inactive
CCCCOC(=O)CCc1c(C)[nH]c(=O)c(C#N)c1C	none
O=C(O)/C=C\C(=O)NC1CCCCC1	none
CSc1ccccc1C(=O)C1CCCN(Cc2cnn(-c3ccccc3)c2)C1 (stereo unspecified)	RBBP9 inh 18 | RBBP9 inh conf inactive
CN(C)c1ccc(C(CNC(=O)c2ccccc2F)c2c[nH]c3ccccc23)cc1 (stereo unspecified)	none
c1csc(C2=Nn3c(nnc3-c3ccncc3)SC2)c1	none
COc1cc(CN2CCN(c3ccccc3F)CC2)cc(OC)c1O	RBBP9 inh 15 | RBBP9 inh conf inactive
O=C1c2ccccc2C(=O)N1CCN1CCc2ccccc21	RBBP9 inh 17 | RBBP9 inh conf inactive
CC(C)N(Cc1ccccc1)C(=O)CCc1ccccc1	none
CC1=C(C)CS(=O)N(c2ccc(S(N)(=O)=O)cc2)C1 (stereo unspecified)	none
N#CC1=C(N)Oc2ccc3ccc(O)cc3c2C1c1ccsc1 (stereo unspecified)	RBBP9 inh 53 | RBBP9 inh conf 47
CCOC(=O)c1cnc(-c2ccccc2)nc1N	none
COc1cc(OC)c2c(=O)cc(-c3ccccc3)oc2c1	none
COc1ccc(OC)c(NC(=O)c2cccnc2Sc2cc(C)ccc2C)c1	RBBP9 inh 41 | RBBP9 inh conf inactive
N#Cc1ccsc1NC(=O)CSc1ncn[nH]1	RBBP9 inh 15 | RBBP9 inh conf inactive
CC(C)C[C@H](N)c1nnc(SCc2ccc(Cl)cc2)o1	RBBP9 inh 16 (no result: PKD1 inh, DTT redox prof, Arbovirus inh) | RBBP9 inh conf inactive
CCOC(=O)C(CCCCCOc1ccc([N+](=O)[O-])cc1)C(=O)OCC	RBBP9 inh 18 | RBBP9 inh conf inactive
O=C(Cn1nnc2ccccc2c1=O)N1CCCc2ccccc21	RBBP9 inh 16 | RBBP9 inh conf inactive
Cc1cccnc1Nc1nc(-c2ccc(O)c(O)c2)cs1	RBBP9 inh 25 | RBBP9 inh conf 55
N#Cc1ccc(-c2ccccc2)nc1SCC(=O)c1cc2ccccc2oc1=O	RBBP9 inh 30 | RBBP9 inh conf inactive
Cc1cc(=O)[nH]c2c(N=Nc3ccc(O)cc3)c(N)nn12	RBBP9 inh 23 | RBBP9 inh conf 34
COc1ccc(/C=C2/SC(=O)N(CCC(=O)Nc3ccc(C)cc3)C2=O)cc1OC	none
COC(=O)c1sc2nc(-c3ccco3)ccc2c1N	RBBP9 inh 22 | RBBP9 inh conf 32
CCOC(=O)C1(Cc2ccc(OC)cc2)CCN(C(=O)c2cccc3nccnc23)CC1	RBBP9 inh 16 | RBBP9 inh conf inactive
CCOc1ccc(S(=O)(=O)Nc2ccc(S(=O)(=O)N3CCCCC3)cc2)cc1	RBBP9 inh 15 | RBBP9 inh conf inactive
CCC/C(=N\NC(=O)c1csc(C)c1C)c1cccs1	RBBP9 inh 16 | RBBP9 inh conf inactive
O=C(CCCSc1nc2ccccc2[nH]1)Nc1nnc(C2CC2)s1	none
N#Cc1c(NC(=O)CSc2ncn[nH]2)sc2c1CCCC2	none
Cc1cc(C)cc(C(=O)NCC(=O)OCC(=O)NCc2ccco2)c1	none
Cc1ccc(N(CC(=O)N/N=C/c2cc(C)n(-c3ccccc3)c2C)S(C)(=O)=O)c(C)c1	RBBP9 inh 17 | RBBP9 inh conf inactive

Assay outcomes deposited in PubChem BioAssay by several laboratories.
